Measurements from PubChem BioAssay.
Active and inactive are the calls of the source.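 How the source made its calls, unless noted: active means inhibition of the reporter signal at or above 50%; inactive means inhibition below 50%.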

What was measured:
[1] = inhibitors of TNFa-induced NFkB p65 translocation, primary screen, imaging, HUVEC, MLSMR starter and 10KST1 sets (AID 438;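 active means inhibition above 20% together with a positive visual image hit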;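 further: compound added about 3h40 before a 20 min TNFalpha stimulation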;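 on inhibition: signal is the nuclear over cytoplasmic p65 intensity ratio per well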); settings: HUVEC TNFa-induced p65 nuclear translocation; cell count: measured here: nuclei count (cytotoxicity indicator), at 2.08 µM; inhibition: at 2 µM, stronger effect = higher value, 0% TNFa-plus-vehicle, 100% no-TNFa wells
[2] = reduction of polyQ htt aggregates in cells – imaging, exon1htt(103Q)mCFP cells, high-content imaging, primary screen (AID 483;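 active means visual image review flags a hit and inhibition of aggregation exceeds 20%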;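 further: compound exposure lasted 3 days before fixation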;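 on nuclei count: percent of the per-plate median nuclei count of sample wells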); settings: exon1htt(103Q)mCFP cell line, aggregate imaging, at 2 µM; inhibition of aggregation: stronger effect = higher value; nuclei count: measured here: cell count, toxicity
[3] = endothelial E-selectin expression blockers – imaging, HUVEC, immunofluorescence, MLSMR starter and 10KST1 sets, primary screen (AID 487;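 active means visually confirmed hit in the image check and inhibition above 20%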;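 on inhibition: signal is fraction of cell area covered by stained E-selectin grains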;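 on nuclei count: 100% = median nuclei count of all wells on the same plate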); settings: HUVEC TNFalpha-induced E-selectin immunofluorescence imaging, at 2 µM; inhibition: stronger effect = higher value; nuclei count: measured here: cell number, toxicity
[4] = target: Voltage-gated potassium channel subunit beta-2 (Rattus norvegicus) (UniProt P62483); assay: inhibitors of rat Kvbeta2 reductase activity – biochemical, NADPH fluorescence, primary screen (AID 622;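 active means fluorescence slope higher than the sample average by over 3 SD, cut at about -0.22 in these data, passing the limit was not always enough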;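 further: slope of raw intensity against log time taken from 70 to 1610 s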); settings: recombinant KvBeta, 4-cyanobenzaldehyde reduction, at 10 µM, stronger effect = higher value
Sequence of Voltage-gated potassium channel subunit beta-2 (Rattus norvegicus) (P62483 whole entry, looked up): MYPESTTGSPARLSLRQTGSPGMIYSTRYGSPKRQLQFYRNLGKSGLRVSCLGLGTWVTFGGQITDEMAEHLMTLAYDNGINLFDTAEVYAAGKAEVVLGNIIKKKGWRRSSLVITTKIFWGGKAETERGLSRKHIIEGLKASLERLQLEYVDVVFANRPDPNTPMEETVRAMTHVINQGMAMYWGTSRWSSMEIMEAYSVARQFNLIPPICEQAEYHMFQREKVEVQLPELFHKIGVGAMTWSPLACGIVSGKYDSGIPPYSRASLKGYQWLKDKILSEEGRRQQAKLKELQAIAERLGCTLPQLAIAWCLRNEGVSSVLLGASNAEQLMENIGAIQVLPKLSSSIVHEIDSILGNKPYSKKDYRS

[5] = target: Voltage-gated potassium channel subunit beta-2 (Rattus norvegicus) (UniProt P62483); assay: enhancers of rat Kvbeta2 NADPH turnover – biochemical, NADPH fluorescence, primary screen (AID 623;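 active means NADPH fluorescence slope more negative than the mean of all samples by about 3 SD, 99.7% confidence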;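 further: fluorescence intensity change per second fitted from 20 to 320 s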); settings: Recombinant KvBeta, NADPH fluorescence decrease slope, 10 min; at 10 µM; stronger effect = lower value
[6] = target: Muscarinic acetylcholine receptor M4 (Homo sapiens) (UniProt P08173); assay: M4-linked GIRK flux change, two-sided – cell-based, HEK293 M4/GIRK, thallium flux, BTC-AM, M4 allosteric agonist project, primary screen (AID 625;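 active means fluorescence slope after compound addition differing from the mean of all tested samples at 99.7% confidence, mostly higher but some lower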;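 further: thallium influx through GIRK channels coupled to M4 in HEK293 cells with BTC-AM dye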); settings: at 10 µM, actives lie on both sides
Sequence of Muscarinic acetylcholine receptor M4 (Homo sapiens) (P08173 whole entry, looked up): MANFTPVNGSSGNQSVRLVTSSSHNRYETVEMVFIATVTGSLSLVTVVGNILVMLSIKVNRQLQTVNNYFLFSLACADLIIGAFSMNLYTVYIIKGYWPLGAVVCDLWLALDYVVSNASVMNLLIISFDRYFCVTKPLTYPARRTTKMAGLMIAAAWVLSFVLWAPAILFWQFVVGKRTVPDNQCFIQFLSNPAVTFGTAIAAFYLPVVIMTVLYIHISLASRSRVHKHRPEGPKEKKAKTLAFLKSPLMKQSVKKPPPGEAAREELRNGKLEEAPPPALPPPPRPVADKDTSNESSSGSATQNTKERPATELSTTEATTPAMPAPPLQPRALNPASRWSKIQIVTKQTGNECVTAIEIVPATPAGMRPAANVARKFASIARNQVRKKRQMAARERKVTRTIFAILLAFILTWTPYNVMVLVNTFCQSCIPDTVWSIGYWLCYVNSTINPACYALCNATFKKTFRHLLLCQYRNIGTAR
Method in brief: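 Material: M4/GIRK1/GIRK2 stable HEK293 cell line. Medium: pH 7.3 thallium assay buffer. Dosing: single compound concentration, 10 µM final. Schedule: 1 h dye loading, 2 min kinetic read. Measured by: kinetic fluorescence with BTC-AM dye. Read-out: post-addition slope, 15–24 s, of baseline-normalized fluorescence. Benchmarks: carbachol and DMSO controls.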

[7] = blockers of RIG-like receptor reporter activation – cell-based, Sendai virus stimulus, luciferase, 10K MLSCN set, TLR/RLR signaling modifier project, primary screen (AID 602276;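 active means inhibition at or above 50% at 10 µM; inactive means inhibition below 50%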;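 further: firefly luciferase from ISG56 promoter only with Renilla not read in this screen; 0% = Sendai virus plus DMSO and 100% = medium plus DMSO without virus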); settings: HEK293 RL24 IRF3 luciferase reporter, at 10 µM, stronger effect = higher value
[8] = TLR3 IRF3 reporter activation blockers – cell-based, poly I:C stimulus, luciferase, 10K MLSCN set, primary screen (AID 602277); settings: HEK293-TLR3 RL24 IRF3 luciferase reporter, at 10 µM, stronger effect = higher value

Row | Structure (SMILES) | cell count [1] | inhibition [1] | inhibition of aggregation [2] | nuclei count [2] | inhibition [3] | nuclei count [3] | fluorescence slope [4] | NADPH fluorescence slope [5] | fluorescence slope [6] | inhibition [7] | inhibition [8]
1 | C=CCN(CC=C)C(=O)CN1C(=O)c2ccccc2C1=O | 356 | 0.2% (inactive) | 27.5% (inactive) | 83.2% | -103% (inactive) | 117% | -0.572 (inactive) | -1.3e-05 (inactive) | 0.0065 (inactive) | 19.9% (inactive) | 22.1% (inactive)
2 | CCc1nnc(NC(=O)c2ccc(-c3cccc(C(F)(F)F)c3)o2)s1 | 730 | -2.9% (inactive) | 43.6% (inactive) | 76.5% | -24.2% (inactive) | 99.1% | -0.528 (inactive) | -4.6e-05 (inactive) | 0.00667 (inactive) | -0.00167% (inactive) | -0.904% (inactive)
3 | Cc1ccc(NC(=O)N2CCC(c3nc4c(nnn4Cc4cccc(Cl)c4)c(=O)[nH]3)CC2)cc1 | 811 | -4.8% (inactive) | -2.1% (inactive) | 55.6% | -3.8% (inactive) | 124% | -0.569 (inactive) | -7.6e-06 (inactive) | 0.00576 (inactive) | 8.55% (inactive) | 21.7% (inactive)
4 | O=C(CCCCCn1c(SCc2ccncc2)nc2ccccc2c1=O)NCc1ccco1 | 458 | -10.3% (inactive) | -29.8% (inactive) | 109% | -25.1% (inactive) | 94.5% | -0.498 (inactive) | -1.1e-05 (inactive) | 0.00498 (inactive) | 8.7% (inactive) | 15.5% (inactive)
5 | O=C(O)CCn1c(SCc2ccccc2)nc2ccccc21 | 423 | -4.4% (inactive) | 25% (inactive) | 73.9% | -33.6% (inactive) | 93.6% | -0.505 (inactive) | -2.4e-05 (inactive) | 0.00554 (inactive) | -9.99% (inactive) | -40.3% (inactive)
6 | COC(=O)C1=C(C)NC(=O)C1(NC(=O)c1cccnc1)C(F)(F)F (configuration not stated) | 609 | -3.9% (inactive) | -6.9% (inactive) | 87.8% | -68.7% (inactive) | 103% | -0.565 (inactive) | -2.9e-05 (inactive) | 0.00444 (inactive) | -31.4% (inactive) | 56.2% (active)
7 | Cc1cccc2cc(C(c3nnnn3C(C)(C)C)N3CCN(C(=O)c4ccco4)CC3)c(=O)[nH]c12 (configuration not stated) | 283 | -1.9% (inactive) | -6.7% (inactive) | 96.1% | -29.9% (inactive) | 88.4% | -0.439 (inactive) | -5.7e-05 (inactive) | 0.00557 (inactive) | 13.4% (inactive) | 16% (inactive)
8 | Cc1nc(C)c(C(=O)C2=C(O)C(=O)N(CCN3CCOCC3)C2c2cccnc2)s1 (configuration not stated) | 256 | -0.4% (inactive) | 22.5% (inactive) | 92.8% | -7.1% (inactive) | 96.9% | -0.557 (inactive) | -0.000101 (inactive) | 0.0026 (inactive) | 17.2% (inactive) | 22.7% (inactive)
9 | COc1ccccc1-c1noc(-c2cccnc2)n1 | 405 | 0% (inactive) | -5.9% (inactive) | 106% | -6.3% (inactive) | 125% | -0.568 (inactive) | -7.6e-05 (inactive) | 0.00345 (inactive) | -24.5% (inactive) | -87.9% (inactive)
10 | O=C(NCc1cccnc1)c1ccccc1Br | 397 | -0.5% (inactive) | 4.6% (inactive) | 104% | -18.8% (inactive) | 112% | -0.521 (inactive) | -1.1e-05 (inactive) | 0.00504 (inactive) | 15.2% (inactive) | 20.8% (inactive)
11 | COc1ccccc1-c1coc2c(CN3CCN(CCO)CC3)c(O)ccc2c1=O | 615 | -0.2% (inactive) | -9.4% (inactive) | 102% | -16% (inactive) | 105% | -0.027 (active) | 5.8e-06 (inactive) | 0.0043 (inactive) | 12.9% (inactive) | 5.54% (inactive)
12 | CCc1nc(N[C@@H](Cc2c[nH]c3ccccc23)C(=O)O)c2oc3ccccc3c2n1 | 570 | -0.4% (inactive) | -19.4% (inactive) | 101% | -59.6% (inactive) | 98.6% | -0.4 (inactive) | 4.2e-05 (inactive) | 0.00556 (inactive) | 10.8% (inactive) | 9.74% (inactive)
13 | CC(=O)Oc1cccc(/C=c2\sc3nc(-c4ccco4)nn3c2=O)c1 | 324 | -0.6% (inactive) | -30% (inactive) | 103% | -69.5% (inactive) | 80.7% | -0.549 (inactive) | -3e-05 (inactive) | 0.00624 (inactive) | 21.5% (inactive) | 16.1% (inactive)
14 | COc1ccccc1-c1c(C)nn2c(C)c(C(C)=O)cnc12 | 768 | -0.8% (inactive) | 13.5% (inactive) | 97% | 96.7% (active) | 81.4% | -0.611 (inactive) | -3.6e-05 (inactive) | 0.00778 (inactive) | 17.1% (inactive) | 14.2% (inactive)
15 | COc1ccccc1-n1cnnc1SCC(=O)c1ccc[nH]1 | 544 | 6.1% (inactive) | 6.1% (inactive) | 96.8% | 17.5% (inactive) | 77.8% | -0.532 (inactive) | -4.3e-05 (inactive) | 0.00668 (inactive) | 9.86% (inactive) | 10.8% (inactive)
16 | CCOc1ccc(OCc2ccc(C(=O)Nc3cccc(C)n3)o2)cc1 | 731 | -4.2% (inactive) | -3.4% (inactive) | 114% | -43.1% (inactive) | 117% | -0.557 (inactive) | -6.3e-05 (inactive) | 0.00558 (inactive) | -27% (inactive) | -74% (inactive)
17 | CCn1c2ccccc2c2cc(NC(=O)CSc3nnc(C4CC4)n3Cc3ccco3)ccc21 | 488 | 6.3% (inactive) | 2.5% (inactive) | 94.6% | 36.4% (inactive) | 94.6% | -0.461 (inactive) | 2.1e-05 (inactive) | 0.00526 (inactive) | 12.7% (inactive) | 17.6% (inactive)
18 | CCOC(=O)c1[nH]cc(-c2ccccc2)c1N1CCOCC1 | 398 | -3.5% (inactive) | 0.7% (inactive) | 110% | -131% (inactive) | 100% | -0.541 (inactive) | -4.5e-05 (inactive) | 0.00498 (inactive) | 4.95% (inactive) | 15.7% (inactive)
19 | O=C(CSc1nnnn1Cc1ccccc1)Nc1ccc2c(c1)OCO2 | 551 | -10.7% (inactive) | 10% (inactive) | 92.1% | -1% (inactive) | 93.6% | -0.257 (inactive) | -9.5e-06 (inactive) | 0.00493 (inactive) | 1.63% (inactive) | 2.13% (inactive)
20 | COC(=O)Cn1cc(C(=O)c2cccs2)c2ccccc21 | 220 | -21.4% (inactive) | 8.5% (inactive) | 82.9% | 4.3% (inactive) | 70.5% | -0.554 (inactive) | -3.7e-05 (inactive) | 0.00685 (inactive) | 14.1% (inactive) | 20.4% (inactive)
21 | CC(=O)CC(=O)Nc1ccccc1NC(C)=O | 470 | 6.5% (inactive) | -2.9% (inactive) | 108% | -17.4% (inactive) | 110% | -0.579 (inactive) | -2.4e-05 (inactive) | 0.00558 (inactive) | 14.2% (inactive) | 15% (inactive)
22 | Cc1ccc(S(=O)(=O)N[C@@H](C)C(=O)N2CCC(C(=O)N3CCC[C@H]3C(=O)O)CC2)cc1 | 361 | 3.6% (inactive) | -14.8% (inactive) | 102% | -59.3% (inactive) | 129% | -0.406 (inactive) | 7.4e-05 (inactive) | 0.00591 (inactive) | 2.84% (inactive) | 13% (inactive)
23 | CC1CCN(CCCNC(=O)c2cn(C)c3ccc(S(=O)(=O)N4CCCC4)cc3c2=O)CC1 | 515 | 1.8% (inactive) | 0% (inactive) | 93.4% | 18.8% (inactive) | 61.5% | -0.321 (inactive) | -5.9e-05 (inactive) | 0.00713 (inactive) | 3.75% (inactive) | 21.7% (inactive)
24 | Cc1cc2oc(=O)cc(CN3CCN(Cc4ccc5c(c4)OCO5)CC3)c2cc1C | 362 | 6.8% (inactive) | -15.1% (inactive) | 99.2% | -0.8% (inactive) | 108% | -0.536 (inactive) | -4.3e-05 (inactive) | 0.00603 (inactive) | 5.83% (inactive) | 27% (inactive)
25 | CCCCc1ccc(NC(=O)N[C@H](C(=O)O)C(C)CC)cc1 (some centres not stated) | 610 | -13.3% (inactive) | -22.8% (inactive) | 109% | -22.1% (inactive) | 118% | -0.446 (inactive) | -3.7e-05 (inactive) | 0.00522 (inactive) | 4.79% (inactive) | 14.4% (inactive)
26 | Cc1cc(Cl)c(S(=O)(=O)NC2CCCCC2)cc1OCC(=O)Nc1nncs1 | 308 | -21.3% (inactive) | -4.2% (inactive) | 107% | -32.9% (inactive) | 118% | -0.506 (inactive) | -3.4e-05 (inactive) | 0.00536 (inactive) | 13.4% (inactive) | 0.658% (inactive)
27 | CCOC(=O)c1cccc(NC(=O)CSc2nnc(-c3ccoc3C)n2CCOC)c1 | 553 | -9.5% (inactive) | 1% (inactive) | 89.7% | -140% (inactive) | 133% | -0.577 (inactive) | 7.3e-06 (inactive) | 0.00584 (inactive) | 18.8% (inactive) | 27.2% (inactive)
